Results reported in ChEMBL document CHEMBL1124154, “Polycyclic aryl- and heteroarylpiperazinyl imides as 5-HT1A receptor ligands and potential anxiolytic agents: synthesis and structure-activity relationship studies” (J Med Chem, 1988).

Assays:
Rattus norvegicus [1] = species on record: Rattus norvegicus; experiment: Concentration required to produce 50% block in avoidance responding in conditioned avoidance response test in rat; type: functional
Summary of the method: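 Trained rats in shelf-jump and/or discrete-trial conditioned avoidance paradigms. Drug given ip or po to at least five rats per dose, with a control session before each drug run. Trials without avoidance (avoidance block) were counted per dose as a percentage of total trials, with control set at 100%. AB50 was taken from a least-squares dose-effect regression line.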

[2] = biological target: D(2) dopamine receptor (Rattus norvegicus) (UniProt P61169); experiment: In vitro inhibition of [3H]spiperone binding to dopamine receptor D2 from rat brain limbic tissue at 1 uM; type: tissue-based; details: Limbic system
Chain of D(2) dopamine receptor (Rattus norvegicus) (P61169 whole entry): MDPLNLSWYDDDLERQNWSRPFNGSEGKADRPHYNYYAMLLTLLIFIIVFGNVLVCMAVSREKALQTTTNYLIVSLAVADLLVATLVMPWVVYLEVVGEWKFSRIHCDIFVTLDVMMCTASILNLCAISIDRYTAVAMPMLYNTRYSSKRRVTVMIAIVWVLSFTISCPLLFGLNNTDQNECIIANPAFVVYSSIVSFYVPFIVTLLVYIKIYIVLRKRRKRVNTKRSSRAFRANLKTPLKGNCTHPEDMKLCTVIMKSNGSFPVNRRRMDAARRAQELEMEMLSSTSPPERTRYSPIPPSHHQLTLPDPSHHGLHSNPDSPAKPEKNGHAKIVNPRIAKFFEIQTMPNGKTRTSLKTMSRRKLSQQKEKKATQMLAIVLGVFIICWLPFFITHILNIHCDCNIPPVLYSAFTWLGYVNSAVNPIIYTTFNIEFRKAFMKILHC

[3] = Ratio of ED50 stereotyped behavior in mice; type: functional
Mus musculus [4] = experiment: Inhibition of apomorphine induced climbing behavior in mice after intraperitoneal administration; type: functional; details: ip
Summary of the method: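 Male CF-1 mice (20-25 g), acclimated at least 3 days, received compound in 0.25% Tween 80 ip at 1, 10, 30 and 60 mg/kg (six/dose) or vehicle. 30 min later they were challenged with apomorphine 1 mg/kg sc. Climbing was scored every 5 min and totaled over 30 min.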

Mus musculus [5] = experiment: Inhibition of apomorphine induced stereotyped behavior in mice after intraperitoneal administration; type: functional; details: ip
Summary of the method: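 Male CF-1 mice (20-25 g, acclimated ≥3 days) received ip compound in 0.25% Tween 80 at 1, 10, 30 and 60 mg/kg (six/dose), alongside vehicle controls. After 30 min they were challenged with apomorphine 1 mg/kg sc. Stereotypy was scored every 5 min and totaled over the 30-min session.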

[6] = biological target: T1, 5-hydroxytryptamine receptor 1A (Rattus norvegicus) (UniProt P19327); experiment: In vitro inhibition of [3H]-8-hydroxy-2-(di-n-propylamino)tetralin binding to 5-hydroxytryptamine 1A receptor from rat hippocampal tissue at 1 uM; details: Hippocampus
T1 sequence (whole entry): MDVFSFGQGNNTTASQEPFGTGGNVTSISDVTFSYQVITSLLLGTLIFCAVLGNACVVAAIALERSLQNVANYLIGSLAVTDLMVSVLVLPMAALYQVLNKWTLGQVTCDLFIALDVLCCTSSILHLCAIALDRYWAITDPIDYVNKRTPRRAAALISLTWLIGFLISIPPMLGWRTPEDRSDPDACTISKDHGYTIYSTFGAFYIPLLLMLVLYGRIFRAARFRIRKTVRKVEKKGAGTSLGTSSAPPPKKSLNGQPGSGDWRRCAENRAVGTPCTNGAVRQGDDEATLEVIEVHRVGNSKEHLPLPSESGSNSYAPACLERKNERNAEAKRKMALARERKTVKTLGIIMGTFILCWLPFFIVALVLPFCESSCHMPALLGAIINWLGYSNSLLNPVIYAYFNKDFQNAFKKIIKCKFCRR

Mus musculus [7] = experiment: Inhibition of apomorphine induced stereotyped behavior (i.p.); type: functional; details: ip
D(2) dopamine receptor = D(2) dopamine receptor (Rattus norvegicus, UniProt P61169); experiment: In vitro inhibition of [3H]spiperone binding to Dopamine receptor D2 from rat brain limbic tissue; type: tissue-based, Limbic system
Chain of D(2) dopamine receptor (P61169 whole entry): as the sequence (P61169 whole entry) above
Summary of the method: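 Limbic tissue (nucleus accumbens, septum, olfactory tubercle) from Sprague-Dawley rats, washed membranes at 0.2-0.3 mg protein. Incubated with 0.3 nM [3H]spiroperidol and a range of drug concentrations, 10 min at 37 °C, in Tris buffer pH 7.1 with NaCl, KCl, CaCl2, ascorbate and pargyline. Filtered through GF/B and counted by scintillation. Nonspecific binding defined with 1 μM (+)-butaclamol.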

[8] = biological target: T2, 5-hydroxytryptamine receptor 1A (Rattus norvegicus, UniProt P19327); experiment: In vitro inhibition of [3H]-8-hydroxy-2-(di-n-propylamino)tetralin binding to 5-hydroxytryptamine 1A receptor from rat hippocampal tissue.
T2 sequence (P19327 whole entry): T1 sequence (whole entry)

[9] = biological target: D(2) dopamine receptor (Rattus norvegicus) (UniProt P61169); experiment: In vitro inhibition of [3H]spiperone binding to Dopamine receptor D2 from rat brain limbic tissue at 10 uM; type: tissue-based; details: Limbic system
[10] = biological target: T1, 5-hydroxytryptamine receptor 1A (Rattus norvegicus); experiment: In vitro inhibition of [3H]-8-hydroxy-2-(di-n-propylamino)tetralin binding to 5-hydroxytryptamine 1A receptor from rat hippocampal tissue; details: Hippocampus; concentration not given here
Rattus norvegicus [11] = experiment: Concentration required to produce 50% block in avoidance responding in conditioned avoidance response test in rat following peroral administration; type: functional
Summary of the method: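 Previously trained rats were given compound po at pretreatment time to at least five rats per dose in a conditioned avoidance paradigm (shelf-jump or discrete trial). A control session preceded each drug run. Trials without avoidance were counted as a % of total trials, with control set at 100%. AB50 came from a least-squares dose-effect regression line.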

| SMILES | AB50 (Rattus norvegicus [1]) [mg/kg] | inhibition [2] [%] | Ratio [3] | ED50 (Mus musculus [5]) [mg/kg] | also measured |
| --- | --- | --- | --- | --- | --- |
| Cl.O=C1C2C3C=CC(C4CCC34)C2C(=O)N1CCCCN1CCN(c2cnccn2)CC1 (configuration not stated) | 60 | 48 | 2.1 | 32 | ED50 (Mus musculus [4]): 15 mg/kg |
| Cl.O=C1C2C3C=CC(C4CC34)C2C(=O)N1CCCCN1CCN(c2cnccn2)CC1 (configuration not stated) | 49 | 33 | 2.35 | 33 | ED50 (Mus musculus [4]): 14 mg/kg; inhibition [6]: 68% |
| COc1ccccc1N1CCN(CCCCN2C(=O)C3C4C=CC(C5CC45)C3C2=O)CC1.Cl (configuration not stated) | 40 | – | 1 | 10 | ED50 (Mus musculus [7]): 10 mg/kg; Ki (D(2) dopamine receptor): 16 nM; Ki [8]: 1.3 nM |
| CC(C)=C1C2C=CC1C1C(=O)N(CCCCN3CCN(c4ncccn4)CC3)C(=O)C21.Cl (configuration not stated) | >40 | – | – | – | inhibition [9]: 50% |
| Cl.O=C1C2C3C=CC(C4CCC34)C2C(=O)N1CCCCN1CCN(c2ccc(C(F)(F)F)cn2)CC1 (configuration not stated) | >40 | 65 | – | – | inhibition [10]: 72% |
| O=C1c2ccccc2S(=O)(=O)N1CCCCN1CCN(c2ncccn2)CC1 [IPSAPIRONE] | 19 | – | – | – | AB50 (Rattus norvegicus [11]): 42 mg/kg; Ki [8]: 10 nM |
| O=C1CC2(CCCC2)CC(=O)N1CCCCN1CCN(c2ncccn2)CC1 [BUSPIRONE] | 5 | – | – | – | AB50 (Rattus norvegicus [11]): 32 mg/kg |
